Three compounds from ChEMBL document CHEMBL4145471, “New 1,5 and 2,5-disubstituted tetrazoles-dependent activity towards surface barrier of Candida albicans” (Eur J Med Chem, 2018) can be followed below.

Assay [1] deals with Candida albicans. The assay can be described thus: Synergistic antifungal activity against Candida albicans ATCC 90028 at 20 ug/ml after 48 hrs in presence of 40 ug/ml fluconazol by checkerboard assay relative to control. It is filed as functional. The gist of the method: (§1)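 Checkerboard in C. albicans ATCC 90028, inoculum prepared per CLSI M27-A3 in RPMI. Fluconazole serially diluted 80-1.25 µg/mL across the plate against the partner compound at 80-1.25 µg/mL final. Incubated 48 h at 35°C. Metabolic activity read by XTT reduction at 475 nm (660 nm reference), given as % of the untreated growth control.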

Assay [2] has as its system Candida albicans. The assay can be described thus: Antifungal activity against Candida albicans ATCC 90028 assessed as metabolic activity at 40 ug/ml after 48 hrs in presence of 20 ug/ml fluconazol by XTT assay relative to control. Background: Tetrazolium dyes change colour on reduction, which living cells bring about.
In assay [3] the test system is Candida albicans. The assay is described as follows: Antifungal activity against Candida albicans ATCC 90028 at 16 ug/ml after 18 hrs relative to control. It counts as functional. The gist of the method: (§2)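 Planktonic broth microdilution per M27-A3 in MOPS-buffered RPMI 1640 (pH 7.0), final inoculum 1.8×10^3 cells/mL, compounds 0.0313–16 µg/mL from 1600 µg/mL stocks in ethanol or DMSO. Incubated at 35°C without agitation; OD405 read at 18 and 48 h. % inhibition was derived from test, sterility (no inoculum) and solvent growth-control wells. Amphotericin B at 0.5 µg/mL served as the 100% control.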

Assay [4] concerns Candida albicans. The assay can be described thus: Antifungal activity against Candida albicans ATCC 90028 at 0.25 ug/ml after 18 hrs relative to control. It is filed as functional. The gist of the method:
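Fluconazole (water stock, diluted in RPMI 1640) tested by CLSI M27-A3 broth microdilution against C. albicans ATCC 90028. Inoculum 1.8×10^3 cells/mL in RPMI 1640 buffered with MOPS, pH 7.0. Incubation at 35°C without agitation, read at 18 and 48 h. Growth by OD405 and visually; inhibition % calculated against solvent growth-control wells after subtracting sterility-control wells.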

The test system of assay [5] is Candida albicans. The assay is described as follows: Antifungal activity against Candida albicans ATCC 90028 at 0.5 ug/ml after 18 hrs relative to control. It is filed as functional. The gist of the method:
as §2

Assay [6] concerns Candida albicans. The assay can be described thus: Synergistic antifungal activity against Candida albicans ATCC 90028 at 10 ug/ml after 48 hrs in presence of 80 ug/ml fluconazol by checkerboard assay relative to control. It is filed as functional. The procedure, abridged:
as §1

For assay [7], the system named is Candida albicans. The assay can be described thus: Synergistic antifungal activity against Candida albicans ATCC 90028 at 5 ug/ml after 48 hrs in presence of 2.5 ug/ml fluconazol by checkerboard assay relative to control. It counts as functional. The gist of the method:
(§3)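 Checkerboard microdilution (M27-A3) on C. albicans ATCC 90028 in RPMI 1640: fluconazole (80-1.25 µg/mL) crossed with tetrazole (80-1.25 µg/mL final), incubated at 35°C for 48 h. Growth by OD405 at 18 and 48 h, endpoint taken as 100% inhibition. FIC index = sum of the two agents' FICs; <1 synergism, >1 antagonism.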

In assay [8] the test system is Candida albicans. The assay can be described thus: Antifungal activity against Candida albicans ATCC 90028 assessed as metabolic activity at 80 ug/ml after 48 hrs in presence of 80 ug/ml fluconazol by XTT assay relative to control. The following applies: ATCC 90028, 48 h.
Assay [9] relates to Candida albicans. The assay can be described thus: Synergistic antifungal activity against Candida albicans ATCC 90028 at 5 ug/ml after 48 hrs in presence of 1.25 ug/ml fluconazol by checkerboard assay relative to control. It is filed as functional. The gist of the method:
as §1

Assay [10] has as its system Candida albicans. The assay is described as follows: Synergistic antifungal activity against Candida albicans ATCC 90028 at 2.5 ug/ml after 48 hrs in presence of 80 ug/ml fluconazol by checkerboard assay relative to control. It counts as functional. The procedure, abridged: as §3
Assay [11] deals with Candida albicans. The assay can be described thus: Synergistic antifungal activity against Candida albicans ATCC 90028 at 1.25 ug/ml after 48 hrs in presence of 40 ug/ml fluconazol by checkerboard assay relative to control. It counts as functional. The gist of the method: (§4)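 Checkerboard per M27-A3 against ATCC 90028: fluconazole at 80–1.25 µg/mL horizontally and partner compound at 80–1.25 µg/mL vertically, 100 µL yeast inoculum per well, 35°C for 48 h. After 48 h, metabolic activity was measured by XTT reduction at 475 nm (660 nm reference) relative to untreated growth control. FIC index is the sum of the FICs; <1 was defined as synergism and >1 as antagonism.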

In assay [12] the test system is Candida albicans. The assay can be described thus: Synergistic antifungal activity against Candida albicans ATCC 90028 at 40 ug/ml after 48 hrs in presence of 1.25 ug/ml fluconazol by checkerboard assay relative to control. It is filed as functional. The procedure, abridged:
as §1

The subject of assay [13] is Candida albicans. The assay is described as follows: Antifungal activity against Candida albicans ATCC 90028 assessed as inhibition of metabolic activity at 1.25 ug/ml after 48 hrs in presence of 80 ug/ml fluconazol by XTT assay relative to control. It counts as functional. The following applies: values are per cent of control. The gist of the method: (§5)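 Checkerboard against strain ATCC 90028, inoculum per M27-A3: fluconazole 80-1.25 µg/mL on one axis, tetrazole 80-1.25 µg/mL on the other. Plates at 35°C for 48 h, then XTT metabolic reduction read at 475 nm (660 nm reference). Activity is the drop in mean absorbance against untreated growth control. FICs and their summed FIC index are taken at 50% reduction in metabolic activity.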

Assay [14] concerns Candida albicans. The assay can be described thus: Synergistic antifungal activity against Candida albicans ATCC 90028 at 10 ug/ml after 48 hrs in presence of 10 ug/ml fluconazol by checkerboard assay relative to control. The following applies: ATCC 90028, 48 h, read-out: GI. It counts as functional. The procedure, abridged:
as §4

Assay [15] concerns Candida albicans. The assay is described as follows: Synergistic antifungal activity against Candida albicans ATCC 90028 at 1.25 ug/ml after 48 hrs in presence of 80 ug/ml fluconazol by checkerboard assay relative to control. It counts as functional. The gist of the method:
as §4

In assay [16] the test system is Candida albicans. The assay can be described thus: Antifungal activity against Candida albicans ATCC 90028 at 0.0313 ug/ml after 48 hrs relative to control. It is filed as functional.
The subject of assay [17] is Candida albicans. The assay can be described thus: Antifungal activity against Candida albicans ATCC 90028 at 8 ug/ml after 48 hrs relative to control. It counts as functional. The procedure, abridged:
as §2

Assay [18] deals with Candida albicans. The assay is described as follows: Antifungal activity against Candida albicans ATCC 90028 assessed as inhibition of metabolic activity at 10 ug/ml after 48 hrs in presence of 10 ug/ml fluconazol by XTT assay relative to control. It is filed as functional. The settings on record: ATCC 90028, 48 h, values are per cent of control. The procedure, abridged:
as §5

The test system of assay [19] is Candida albicans. The assay is described as follows: Synergistic antifungal activity against Candida albicans ATCC 90028 at 40 ug/ml after 48 hrs in presence of 20 ug/ml fluconazol by checkerboard assay relative to control. It counts as functional. The gist of the method: as §1
In assay [20] the test system is Candida albicans. The assay can be described thus: Synergistic antifungal activity against Candida albicans ATCC 90028 assessed as fluconazol FIC at 1.25 to 80 ug/ml after 48 hrs by checkerboard assay. It is filed as functional. The gist of the method:
as §4

For assay [21], the system named is Candida albicans. The assay is described as follows: Synergistic antifungal activity against Candida albicans ATCC 90028 at 1.25 ug/ml after 48 hrs in presence of 10 ug/ml fluconazol by checkerboard assay relative to control. It counts as functional. The procedure, abridged: as §4
The subject of assay [22] is Candida albicans. The assay can be described thus: Antifungal activity against Candida albicans ATCC 90028 at 8 ug/ml after 18 hrs relative to control. It counts as functional. The gist of the method: as §2

Each structure is given as a SMILES string.

A word on the residual activity: it is what remains of the control signal, in per cent. Turning to `CCOC(=O)CCn1nnc(-c2ccccc2)n1`, the “growth inhibition (GI)” value in the assay on Candida albicans [1] is listed as 99.29%; in the assay on Candida albicans [6], 99.49%; in the assay on Candida albicans [7], 99.77%; in the assay on Candida albicans [9] it was 99.71%; in the assay with Candida albicans [10], 99.54%; in the assay on Candida albicans [11] it was 99.46%. In addition, the “growth inhibition (GI)” value in the assay with Candida albicans [12] is recorded as 99.56%; in the assay with Candida albicans [15] it was 99.51%; in the assay on Candida albicans [19] it was 99.54%; in the assay on Candida albicans [21], 99.65%. Besides, the Metabolic activity in the assay on Candida albicans [2] turned out to be 54.82%. The Activity with Candida albicans [3] was found to be 99.95%; with Candida albicans [4], 98.4%; with Candida albicans [5], 98.97%; in the assay on Candida albicans [16], 99.12%; with Candida albicans [17] it was 98.86%; in the assay with Candida albicans [22] it was 99.01%. Moreover, the Metabolic activity at 80 µg/mL in the assay with Candida albicans [8] turned out to be 40%. Further, the residual activity in the assay on Candida albicans [13] came to 66.82%. Also, the inhibition of growth at 10 µg/mL with Candida albicans [14] is 99.4%. The residual activity at 10 µg/mL in the assay with Candida albicans [18] worked out at 76.2%. Moreover, the FIC in the assay with Candida albicans [20] was 5.

As for `ClCCCn1nnnc1-c1ccccc1Cl`, the “growth inhibition (GI)” value in the assay with Candida albicans [1] is reported as 99.34%; in the assay on Candida albicans [6] it was 99.43%; in the assay with Candida albicans [7] it was 99.14%; in the assay with Candida albicans [9] it was 99.79%; with Candida albicans [10] it was 99.49%; with Candida albicans [11], 99.16%. Further, the “growth inhibition (GI)” value in the assay with Candida albicans [12] is on record as 99.93%; in the assay with Candida albicans [15] it was 99.49%; with Candida albicans [19], 99.53%; in the assay with Candida albicans [21], 99.66%. In addition, the Metabolic activity in the assay on Candida albicans [2] is on record as 74.1%. Also, the Activity with Candida albicans [3] was 99.62%; with Candida albicans [4], 99.96%; in the assay with Candida albicans [5], 98.4%; in the assay with Candida albicans [16] it was 99.38%; in the assay on Candida albicans [17] it was 99.06%; with Candida albicans [22] it was 99.44%. Moreover, in the assay on Candida albicans [8], the Metabolic activity at 80 µg/mL stood at 53.2%. In the assay with Candida albicans [13], the residual activity is listed as 62.42%. Further, in the assay on Candida albicans [14], the inhibition of growth at 10 µg/mL turned out to be 99.7%. Moreover, the residual activity at 10 µg/mL in the assay on Candida albicans [18] was 75.4%. Besides, the FIC in the assay with Candida albicans [20] turned out to be 5. The “fold change (FC)” value in the assay on Candida albicans [20] worked out at 5.

Consider `Cc1ccc(-c2nnn(CCCN3CCOCC3)n2)cc1`, for which the “growth inhibition (GI)” value was determined as 98.99% in the assay on Candida albicans [1]; 99.21% with Candida albicans [6]; 98.9% in the assay on Candida albicans [7]; 98.77% with Candida albicans [9]; 99.19% in the assay with Candida albicans [10]; 99.36% in the assay with Candida albicans [11]. Also, the “growth inhibition (GI)” value in the assay on Candida albicans [12] was determined as 99.57%; with Candida albicans [15], 99.54%; in the assay on Candida albicans [19], 99.55%; in the assay on Candida albicans [21], 99.59%. For the same compound, the Metabolic activity in the assay on Candida albicans [2] came out at 54.14%. Besides, the Activity with Candida albicans [3] is listed as 99.87%; with Candida albicans [4], 98.25%; in the assay with Candida albicans [5], 98.99%; in the assay with Candida albicans [16], 99.56%; with Candida albicans [17], 99.39%; with Candida albicans [22], 99.97%. Moreover, the Metabolic activity at 80 µg/mL with Candida albicans [8] was 73.4%. The residual activity with Candida albicans [13] was found to be 100%. The inhibition of growth at 10 µg/mL with Candida albicans [14] was 99%. In addition, the residual activity at 10 µg/mL in the assay on Candida albicans [18] stood at 99%. Also, the FIC in the assay on Candida albicans [20] came out at 5.
